This note sets out measurements from ChEMBL document CHEMBL3627611, “Carbonic anhydrase inhibitors: Design, synthesis, kinetic, docking and molecular dynamics analysis of novel glycine and phenylalanine sulfonamide derivatives” (Bioorg Med Chem, 2015).

Assay [1] has as its target T1, Carbonic anhydrase 1 (Homo sapiens, UniProt P00915). In words: Inhibition of cytosolic carbonic anhydrase 1 esterase activity isolated from human erythrocytes using 4-nitrophenylacetate as substrate measured over 3 mins by spectrophotometric analysis. The gist of the method: (§1)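 Esterase activity followed at 348 nm as 4-nitrophenylacetate (3 mM stock) converts to 4-nitrophenylate, 3 min at 25 °C, in 0.05 M Tris–SO4 pH 7.4. Blank without enzyme; uninhibited control = 100%. Several inhibitor concentrations, each in triplicate; KI from activity-versus-[inhibitor] plots via Cheng–Prusoff.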
Target sequence in this assay (P00915 whole entry): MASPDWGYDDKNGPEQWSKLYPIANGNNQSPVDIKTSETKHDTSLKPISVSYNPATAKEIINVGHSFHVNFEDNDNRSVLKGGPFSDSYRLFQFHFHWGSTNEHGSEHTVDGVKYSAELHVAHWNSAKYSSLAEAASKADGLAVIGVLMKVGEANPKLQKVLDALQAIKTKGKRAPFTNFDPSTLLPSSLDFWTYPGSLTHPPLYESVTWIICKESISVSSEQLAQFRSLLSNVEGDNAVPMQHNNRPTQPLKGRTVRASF

A further assay deals with Carbonic anhydrase 2 (Homo sapiens, UniProt P00918). In words: Inhibition of cytosolic carbonic anhydrase 2 esterase activity isolated from human erythrocytes using 4-nitrophenylacetate as substrate measured over 3 mins by spectrophotometric analysis.
Assay [2] has as its target T1, Carbonic anhydrase 1. In words: Competitive inhibition of cytosolic carbonic anhydrase 1 esterase activity isolated from human erythrocytes in presence of 4-nitrophenylacetate. The gist of the method:
as §1
Target sequence in this assay (P00915 2-261 limits assumed): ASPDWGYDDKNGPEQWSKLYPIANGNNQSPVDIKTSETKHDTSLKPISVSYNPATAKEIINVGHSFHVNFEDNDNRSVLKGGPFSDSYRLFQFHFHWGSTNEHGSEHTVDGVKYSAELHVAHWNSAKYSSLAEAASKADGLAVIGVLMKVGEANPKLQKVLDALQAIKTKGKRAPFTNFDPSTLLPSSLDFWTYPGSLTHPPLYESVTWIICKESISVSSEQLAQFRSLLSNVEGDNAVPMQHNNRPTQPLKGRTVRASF

The source made the active and inactive calls. No cut-off for these calls is given here.

Consider `Cc1ccc(S(=O)(=O)N[C@@H](Cc2ccccc2)C(=O)O)cc1`, for which the results for the inhibition constant Ki on Carbonic anhydrase 1 [1] and at Carbonic anhydrase 2 were 315 µM and 104 µM, respectively. The inhibition entry at Carbonic anhydrase 1 [2] was “Active”.

At Carbonic anhydrase 1 [1], `Cc1ccc(S(=O)(=O)NCC(=O)OCc2ccccc2)cc1` yielded an inhibition constant (Ki) of 29.6 µM. Moreover, at Carbonic anhydrase 1 [2], the inhibition result was “Active”.

`Cc1ccc(S(=O)(=O)N[C@@H](Cc2ccccc2)C(=O)OCc2ccccc2)cc1` had an inhibition constant (Ki) at Carbonic anhydrase 1 [1] of 14.7 µM. For the same compound, the inhibition result at Carbonic anhydrase 1 [2] was “Active”.

In the case of `Cc1ccc(S(=O)(=O)N[C@@H](Cc2ccccc2)C(=O)N2CCCCC2)cc1`, the inhibition constant Ki on Carbonic anhydrase 1 [1] came out at 100 µM. Further, the inhibition entry on Carbonic anhydrase 1 [2] is “Active”.

Consider `COC(=O)CNS(=O)(=O)c1ccc(C)cc1`, for which the Ki on Carbonic anhydrase 1 [1] is 106 µM; at Carbonic anhydrase 2 it was 56.4 µM. Also, the inhibition entry at Carbonic anhydrase 1 [2] is “Active”.

Compound `Cc1ccc(S(=O)(=O)NCC(=O)N2CCCCC2)cc1` yielded an inhibition constant (Ki) on Carbonic anhydrase 2 of 19.3 µM.

For `Cc1ccc(S(=O)(=O)NCC(=O)O)cc1`, the Ki at Carbonic anhydrase 1 [1] turned out to be 120 µM; on Carbonic anhydrase 2, 144 µM. In addition, on Carbonic anhydrase 1 [2], the inhibition result was “Active”.

For the compound `COC(=O)[C@H](Cc1ccccc1)NS(=O)(=O)c1ccc(C)cc1`, the Ki at Carbonic anhydrase 1 [1] turned out to be 63.7 µM. Besides, the inhibition result on Carbonic anhydrase 1 [2] is “Active”.
